Test results published in ChEMBL document CHEMBL1144182, “Antimicrobial and cytotoxic arylazoenamines. Part III: antiviral activity of selected classes of arylazoenamines” (Bioorg Med Chem, 2008).
Calls of active or inactive are those of the source. The rule behind the calls is not given here.

What was measured:
[1] = Cytotoxicity against mock-infected human MT4 cells assessed as reduction in cell viability after 96 hrs by MTT assay; assay type: cell-based
In short: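 Exponentially growing MT-4 cells seeded at 1 × 10^5 cells/mL in RPMI-1640 with 10% FCS, penicillin and streptomycin, with or without serial compound dilutions. Incubated at 37 °C, 5% CO2; viability read by MTT after 96 h. CC50 is the concentration reducing mock-infected cell viability by 50%.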

[2] = Cytotoxicity against mock-infected MDBK cells assessed as reduction in cell viability after 96 hrs by MTT assay; assay type: cell-based, Bos taurus; details: cattle
In short: (§1)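 Cytotoxicity run in parallel with the antiviral assays. MDBK seeded at 6 × 10^5 and BHK at 1 × 10^6 cells/mL in maintenance medium with or without serial compound dilutions. Incubated 48–96 h at 37 °C, 5% CO2, then viability read by MTT. CC50 is the concentration reducing mock-infected cell viability by 50%.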

[3] = test system: Bovine viral diarrhea virus 1; test: Antiviral activity against BVDV infected in MDBK cells assessed as protection against virus-induced cytopathogenicity after 4 days by MTT assay; assay type: functional, organism-based; details: Bovine viral diarrhea virus isolates and strains, 96 h
In short: (§2)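 MDBK (BVDV) or BHK-21 (YFV) cells were seeded at 3 × 10^4 or 5 × 10^4 cells/well respectively and grown overnight to confluent monolayers at 37 °C in 5% CO2. Monolayers were infected at m.o.i. 0.01 in serum-free medium. After 1 h, MEM Earle's with 1% FCS was added, with or without serial compound dilutions. After 3–4 days at 37 °C, viability was read by MTT. EC50 was taken as 50% protection from virus-induced cytopathogenicity.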

[4] = Cytotoxicity against mock-infected BHK cells assessed as reduction in cell viability after 96 hrs by MTT assay; assay type: cell-based, Mesocricetus auratus; details: hamster; in short: as §1
[5] = test system: Yellow fever virus; test: Antiviral activity against YFV infected in BHK21 cells assessed as protection against virus-induced cytopathogenicity after 4 days by MTT assay; assay type: functional, organism-based; details: BHK-21, 96 h; in short: as §2
[6] = Cytotoxicity against mock-infected african green monkey Vero76 cells assessed as reduction in cell viability after 96 hrs by MTT assay; assay type: cell-based, Vero; details: chlorocebus sabaeus
[7] = test system: Coxsackievirus B2; test: Antiviral activity against CVB2 infected in Vero76 cells assessed as reduction in virus plaque formation after 4 days by MTT assay; assay type: functional, organism-based; details: Enterovirus B, Vero 76, 96 h
[8] = test system: Respiratory syncytial virus; test: Antiviral activity against RSV infected in Vero76 cells assessed as reduction in virus plaque formation after 4 days by MTT assay; assay type: functional, organism-based; details: human respiratory syncytial virus, Vero 76, 96 h
[9] = test system: Poliovirus 1; test: Antiviral activity against Sb1 virus infected in Vero76 cells assessed as reduction in virus plaque formation after 4 days by MTT assay; assay type: functional, organism-based; details: Enterovirus C, Sabin, Vero 76, 96 h
[10] = test system: Human alphaherpesvirus 1; test: Antiviral activity against HSV1 infected in Vero76 cells assessed as reduction in virus plaque formation after 4 days by MTT assay; assay type: functional, organism-based; details: Human alphaherpesvirus 1, Vero 76, 96 h
[11] = test system: Human immunodeficiency virus 1; test: Antiviral activity against HIV1 infected in MT4 cells assessed as virus-induced cytopathogenicity after 4 days; assay type: functional, organism-based
[12] = test system: Vaccinia virus; test: Antiviral activity against VV infected in Vero76 cells assessed as reduction in virus plaque formation after 4 days by MTT assay; assay type: functional, organism-based; details: Orthopoxvirus vaccinia; Vero 76
[13] = test system: Vesicular stomatitis virus; test: Antiviral activity against VSV infected in Vero76 cells assessed as reduction in virus plaque formation after 4 days by MTT assay; assay type: functional, organism-based; details: Vero 76

| SMILES | CC50 at 96 h [1] [µM] | CC50 at 96 h [2] [µM] | EC50 [3] [µM] | CC50 at 96 h [4] [µM] | EC50 [5] [µM] | CC50 at 96 h [6] [µM] | EC50 [7] [µM] | EC50 [8] [µM] | EC50 [9] [µM] | EC50 [10] [µM] | Activity [11] | Activity [12] | Activity [13] |
| --- | --- | --- | --- | --- | --- | --- | --- | --- | --- | --- | --- | --- | --- |
| FC(F)(F)c1cc(/N=N\C2=C3CCCN3CCC2)ccc1Cl | 30 | 21 | > 21 | 51 | > 51 | 100 | 9 | > 100 | 12 | 33 | inactive | inactive | inactive |
| CN1CCC/C1=C\N=N\c1ccc(Cl)c(Cl)c1 | 39 | 90 | 16 | 23 | > 23 | 100 | > 100 | > 100 | 53 | 40 | inactive | inactive | inactive |
| CN1CCC/C1=C\N=N\c1ccc(F)c(C(F)(F)F)c1 | 11 | > 100 | 100 | 41 | > 41 | > 100 | 71 | > 100 | > 100 | 60 | inactive | inactive | inactive |
| CN1CCC/C1=C\N=N\c1cccc([N+](=O)[O-])c1 | 25 | > 100 | 5.5 | > 100 | > 100 | > 100 | > 100 | > 100 | > 100 |  | inactive | inactive | inactive |
| Clc1ccccc1/N=N\C1=C2CCCCN2CCC1 | 78 | > 100 | > 100 | 93 | > 93 | > 100 | 32 | 60 | > 100 |  | inactive | inactive | inactive |
| CCOC(=O)c1ccc(/N=N/C=C/N2CCCCC2)cc1 | 33 | > 100 | > 100 | > 100 | > 100 | > 100 | 35 | > 100 | 27 |  | inactive | inactive | inactive |
| Clc1ccccc1N1CCN(/C=C/N=N/c2ccccc2)CC1 | 16 | 13 | > 13 | 69 | > 69 | 14 | 5 | 5 | > 14 |  | inactive | inactive | inactive |
| CCOC(=O)N1CCN(/C=C/N=N/c2ccccc2)CC1 | 17 | 13 | > 13 | > 100 | > 100 | 30 | 12 | 4 | > 30 |  | inactive | inactive | inactive |
| CN1C=C(/N=N/c2cccc(C(F)(F)F)c2)CCC1 | > 100 | > 100 | 90 | > 100 | > 100 | > 100 | > 100 | > 100 | > 100 |  | inactive | inactive | inactive |
| O=[N+]([O-])c1cc(/N=N\C2=C3CCCCN3CCC2)ccc1Cl | 33 | 18 | 18 | 10 | > 10 | 100 | 51 | 75 | > 100 |  | inactive | inactive | inactive |
| FC(F)(F)c1cc(/N=N\C2=C3CCCCN3CCC2)ccc1Br | 34 | > 100 | 61 | > 100 | 80 | 100 | 42 | > 100 | 25 | 25 | inactive | inactive | inactive |
| C(=C\N1CCN(c2ncccn2)CC1)/N=N/c1ccccc1 | 17 | 10 | > 10 | 100 | > 100 | 55 | 0.9 | 5 | > 55 |  | inactive | inactive | inactive |
| FC(F)(F)c1cc(/N=N\C2=C3CCCCN3CCC2)cc(C(F)(F)F)c1 | 34 | 31 | > 31 | 19 | > 19 | 100 | 41 | > 100 | > 100 |  | inactive | inactive | inactive |
| O=[N+]([O-])c1ccc(N2CCN(/C=C/N=N/c3ccccc3)CC2)cc1 | 41 | 20 | > 20 | 48 | 12 | 45 | 14 | 13 | > 45 |  | inactive | inactive | inactive |
| Clc1cccc(/N=N\C2=C3CCCCN3CCC2)c1 | 16 | 20 | > 20 | 46 | > 46 | 60 | 22 | 18 | > 60 |  | inactive | inactive | inactive |
| Clc1cccc(N2CCN(/C=C/N=N/c3ccccc3)CC2)c1 | 19 | 7 | > 7 | 47 | 10 | 11 | > 11 | 5 | > 11 |  | inactive | inactive | inactive |
| CN1/C(=C\N=N\c2ccccc2)C(C)(C)c2ccccc21.[O-][Cl+3]([O-])([O-])O | 30 | 20 | > 20 | 47 | > 47 | 73 | > 73 | > 73 | > 73 |  | inactive | inactive | inactive |
| CCOC(=O)c1ccc(/N=N/C=C/N2CCCC2)cc1 | 26 | 100 | > 100 | > 100 | > 100 | > 100 | 50 | > 100 | > 100 |  | inactive | inactive | inactive |
| CN1C=C(/N=N/c2ccccc2)CCC1 | > 100 | > 100 | > 100 | > 100 | > 100 | ≥ 100 | > 100 | 75 | > 100 |  | inactive | inactive | inactive |
| Fc1ccccc1N1CCN(/C=C/N=N/c2ccccc2)CC1 | 32 | 10 | > 10 | 62 | > 62 | 34 | 6 | 6 | > 34 |  | inactive | inactive | inactive |
